Measured values as given in PubChem BioAssay.
Records with an inconclusive call do not appear.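 The calls were made as follows, unless noted: active = viability increase at or above a cutoff of the median across tested compounds plus 3 SD (cut at about 8.5% in these data, passing the limit was not always enough); inconclusive = some gains above the cutoff, reason not given; inactive = the rest.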

Key:
[1] = S. cerevisiae growth inhibition in permissive medium (OD615), pilot counter-assay for S. cerevisiae lifespan shortening project, permissive growth control (AID 705;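 active = growth inhibition above 25% in both replicates, a cutoff set 3 SD above the mean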); conditions: OD615, 24 h, at 10 µM, stronger effect = higher value
In short: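 Timing: 24 h exposure, 30 °C / Material: Saccharomyces cerevisiae strain carrying genetically modified DeaD replicative-lifespan system / Signal: OD at 615 nm / Compound: 10 µM single dose, 0.25% DMSO / Medium: SC raffinose/galactose permissive medium / Evaluation: reduction in yeast growth (OD615)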

[2] = S. cerevisiae growth inhibition in restrictive medium, OD615, pilot screen, restrictive growth control, yeast lifespan reduction project (AID 706;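 active = growth inhibition above a set limit, 3 SD over mean compound inhibition, in both replicates, cut at about 43% in these data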;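 also: modified DeaD lifespan yeast strain shifted to restrictive glucose medium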); conditions: OD615, 48 h, at 10 µM, stronger effect = higher value
In short: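 System: Engineered S. cerevisiae DeaD strain | Detection: OD615 | Buffer or medium: CSMM-D glucose medium | Doses: 10 µM compound, 0.25% DMSO | Timing: 4 h pre-growth plus 48 h compound exposure, 30 °C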

[3] = doxorubicin toxicity protection in MRP-1 cells – H69AR cells, CellTiter-Glo, duplicate, MRP-1 activator project, pilot screen (AID 807); conditions: H69AR viability with doxorubicin, CellTiter-Glo luminescence; at 10 µM; stronger effect = higher value;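 also: compound pretreatment 18-22 h then 72 h combined with doxorubicin; 0% = doxorubicin alone and 100% = vehicle without doxorubicin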
[4] = viability of HCT116 without oncogenic beta-catenin – human colon tumor cells, pilot screen (AID 823;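 active = cell viability at or below a set limit in both duplicate runs, the limit being the all-compound median minus 4 SD, cut at about 23% in these data, passing the limit was not always enough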;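 also: 0% = wells killed by 20 µM Hyamine and 100% = untreated DMSO cell wells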); conditions: HCT116 beta-catenin knockout viability, CellTiter-Glo, 60 h; at 10 µM; stronger effect = lower value
[5] = viability of PTEN-null HCT116 cells – cell-based, HCT116 clonal line, CellTiter-Glo, pilot screen (AID 824;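 active = viability at or below 27.92% in each of two runs, the all-compound median minus 4 SD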;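 also: 0% = 20 µM Hyamine control and 100% = vehicle cell control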); conditions: HCT116 PTEN-deleted viability, 60 h, at 10 µM, stronger effect = lower value
[6] = RAM pathway blockade in budding yeast – dse1pr::URA3 reporter, 5-FOA selection, pilot screen (AID 869;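 active = inhibition over a set limit, the all-compound mean plus 3 SD, in both replicate runs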;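 also: 0% = DMSO wells with no growth and 100% = 10 µM 1-NA-PP1 with full growth; RAM network block rescues cells from 5-FOA so hits raise OD615 growth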); conditions: S. cerevisiae dse1pr::URA3 5-FOA growth, OD615, 2 d; at 10 µM; stronger effect = higher value; strain carries analog-sensitive mutant Cbk1 kinase
[7] = RAM signaling pathway blockade in yeast – S. cerevisiae, Pdr1DBD-CYC8 efflux-inhibited sensitized strain, primary screen (AID 1298;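 active = RAM network inhibition above 8.4% in each of two replicates, 3 SD over the compound average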;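 also: 0% = DMSO untreated cells without growth and 100% = 10 µM 1-NA-PP1 full growth; higher means more yeast growth rescued from 5-FOA killing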); conditions: S. cerevisiae cbk1-as DSE1-URA3 strain, 5-FOA growth OD615, 2 d; at 50 µM; stronger effect = higher value

O=C(NCCc1ccc(Cl)cc1)c1nnc(Cc2ccc(Cl)cc2)o1
inactive: growth inhibition [1] -3.81% | growth inhibition [2] 3.52% | viability increase [3] 0.2% | viability [4] 103% | viability [5] 103% | inhibition [6] 2.82% | RAM network inhibition [7] 7.52%

O=C(O)c1ccc(-n2nnnc2SCc2ccccc2F)cc1
inactive: growth inhibition [1] -13.7% | growth inhibition [2] 6.63% | viability increase [3] 1.71% | viability [4] 105% | viability [5] 102% | inhibition [6] 2.46% | RAM network inhibition [7] 9.03%

Cc1cc(N2CCN(C(c3ccccc3)c3ccc(Cl)cc3)CC2)n2ncnc2n1 (configuration not stated)
inactive: growth inhibition [1] -1.52% | growth inhibition [2] 7.98% | viability increase [3] -4.33% | viability [4] 66.1% | viability [5] 63.2% | inhibition [6] 0.13% | RAM network inhibition [7] 3.39%

O=C(CCn1c(=O)oc2ccccc21)Nc1cccc(Cl)c1
inactive: growth inhibition [1] -14.4% | growth inhibition [2] -11% | viability increase [3] 0.42% | viability [4] 92.8% | viability [5] 96.4% | inhibition [6] 2.17% | RAM network inhibition [7] 2.21%

CC(NC(=O)C1CCCN(S(=O)(=O)c2cnc[nH]2)C1)c1ccccc1 (configuration not stated)
inactive: growth inhibition [1] 2.1% | growth inhibition [2] 2.4% | viability increase [3] -0.99% | viability [4] 98.3% | viability [5] 97.4% | inhibition [6] -0.19% | RAM network inhibition [7] -0.35%

O=C(NCCCNCc1ccccc1)c1ccc(/C=N/O)nc1
inactive: growth inhibition [1] -8.54% | growth inhibition [2] -12.5% | viability increase [3] -1.94% | viability [4] 93.2% | viability [5] 97.9% | inhibition [6] 1.73% | RAM network inhibition [7] 3.09%

Cc1ccccc1NC(=O)CN1C(=O)COc2ccc(Cl)cc21
inactive: growth inhibition [1] -14.1% | growth inhibition [2] -18% | viability increase [3] 1.63% | viability [4] 95% | viability [5] 87.9% | inhibition [6] 0.995% | RAM network inhibition [7] 4.92%

CCNC(=O)c1c(C)nc2ccccn12
inactive: growth inhibition [1] 3.27% | growth inhibition [2] -7.95% | viability increase [3] -3.03% | viability [4] 101% | viability [5] 91% | inhibition [6] -0.1% | RAM network inhibition [7] 0.67%

CCOc1ccc(NC(=O)N2CCC(n3c(=O)[nH]c4ccccc43)CC2)cc1
inactive: growth inhibition [1] -13.3% | growth inhibition [2] -22% | viability increase [3] 6.11% | viability [4] 83.2% | viability [5] 84.2% | inhibition [6] 1.9% | RAM network inhibition [7] 2.37%

Cc1csc2nc(CNS(=O)(=O)N(C)C)cn12
inactive: growth inhibition [1] 4.64% | growth inhibition [2] 19.6% | viability increase [3] -3.46% | viability [4] 95.2% | viability [5] 99.1% | inhibition [6] 0.875% | RAM network inhibition [7] 0.05%

COc1ccc(OC)c(NC(=O)Nc2ccccc2C)c1
inactive: growth inhibition [1] -3.12% | growth inhibition [2] -16.3% | viability increase [3] -3.16% | viability [4] 102% | viability [5] 95.9% | inhibition [6] 1.13% | RAM network inhibition [7] 1.79%

Cc1nc2ccc(S(=O)(=O)NC(C(=O)NC3CCCC3)C(C)C)cc2s1 (configuration not stated)
inactive: growth inhibition [1] -5.81% | growth inhibition [2] -1.42% | viability increase [3] -0.4% | viability [4] 102% | viability [5] 101% | inhibition [6] 1.04% | RAM network inhibition [7] 1.87%

CN(Cc1ccccc1)C(=O)CCS(=O)(=O)c1ccc2c(c1)n(C)c(=O)c(=O)n2C
inactive: growth inhibition [1] -4.66% | growth inhibition [2] -4.58% | viability increase [3] 0.66% | viability [4] 95.7% | viability [5] 100% | inhibition [6] 1.23% | RAM network inhibition [7] 4.6%

CCN1CCN(CC(=O)NC2CCCC2)C(=O)C1=O
inactive: growth inhibition [1] 5.56% | growth inhibition [2] -5% | viability increase [3] 0.46% | viability [4] 114% | viability [5] 94.9% | inhibition [6] 1.52% | RAM network inhibition [7] 1.79%

O=C(Cn1nc(Cc2cccnc2)c2ccccc2c1=O)N1CCN(c2ccccn2)CC1
inactive: growth inhibition [1] 4.64% | growth inhibition [2] 2.73% | viability increase [3] 0.48% | viability [4] 94.8% | viability [5] 100% | inhibition [6] 0.985% | RAM network inhibition [7] -0.56%

COc1ccc(Nc2cc(C)nc3nc(C)nn23)c(OC)c1
inactive: growth inhibition [1] -2.91% | growth inhibition [2] 4.67% | viability increase [3] -1.65% | viability [4] 109% | viability [5] 106% | inhibition [6] 0.83% | RAM network inhibition [7] 0.32%
